SENP7 inh = SENP7 protease inhibitors, primary screen, biochemical, luminescence, uHTS. Sentrin-specific protease 7 (Homo sapiens), Q9BQF6. recombinant SENP7, Z-RLRGG-aminoluciferin luminescence, 40 min. inhibition, % at 5 µM. 330,000 compounds, 1.5% hits;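 active = inhibition above about 50% at the single test dose, limit read from the data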
SENP6 block = SENP6 protease inhibitors, primary screen, biochemical, luminescence, uHTS; inhibition, % at 10 µM; Sentrin-specific protease 6 (Homo sapiens), Q9GZR1; 330,000 compounds, 1.8% hits; Recombinant SENP6 catalytic domain, aminoluciferin luminescence;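 active = inhibition above about 50% at the single tested dose, limit read from the data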
SENP8 block-1 = SENP8 protease inhibitors, primary screen, biochemical, luminescence; purified SENP8, Z-RLRGG-aminoluciferin cleavage; AID 2540, 2010; 330,000 compounds, 1.2% hits; Sentrin-specific protease 8 (Homo sapiens), Q96LD8; inhibition, % at 10 µM; in the data active = inhibition above about 50%
Target sequence (Q96LD8 whole entry, looked up): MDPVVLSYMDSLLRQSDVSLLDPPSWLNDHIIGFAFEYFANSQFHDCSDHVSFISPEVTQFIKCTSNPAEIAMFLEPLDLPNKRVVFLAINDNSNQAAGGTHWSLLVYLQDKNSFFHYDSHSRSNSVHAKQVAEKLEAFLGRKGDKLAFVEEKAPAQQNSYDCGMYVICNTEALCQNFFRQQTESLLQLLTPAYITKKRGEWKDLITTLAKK
SENP8 block-2 = human SENP8 protease inhibitors, primary screen, biochemical, fluorescence, Nedd8 protein substrate, uHTS; recombinant SENP8; inhibition, % at 20 µM; 360,000 compounds, 0.64% hits; AID 602440, 2012; Sentrin-specific protease 8 (Homo sapiens), Q96LD8; in the data active = inhibition mostly above about 40%, no sharp cut-off; inactive = mostly below about 27%
SENP1 inh = human SENP1 catalytic domain inhibitors, primary screen, biochemical, FRET, uHTS; inhibition, % at 10 µM; 360,000 compounds, 0.21% hits; AID 624204, 2012; recombinant SENP1 catalytic domain, CyPet-SUMO1-YPet FRET cleavage; Sentrin-specific protease 1 (Homo sapiens), Q9P0U3;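 active = inhibition at least 30% at 10 µM, raw YFP signal under a set limit, fluorescence ratio 0.5 to 1.5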
Target sequence (Q9P0U3 419-644 limits assumed): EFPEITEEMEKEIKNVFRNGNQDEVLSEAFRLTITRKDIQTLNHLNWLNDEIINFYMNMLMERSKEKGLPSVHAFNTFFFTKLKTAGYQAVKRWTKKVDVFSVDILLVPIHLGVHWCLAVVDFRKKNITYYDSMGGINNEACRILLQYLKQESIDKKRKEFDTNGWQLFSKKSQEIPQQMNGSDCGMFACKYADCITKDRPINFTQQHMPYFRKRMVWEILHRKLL
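Material – human SENP1 catalytic domain · Input – SENP1 enzyme, 20 pM final · Compound dosing – single concentration of 10 µM compound, 0.5% DMSO final · Timing – enzyme reaction for 50 min at room temperature, dark · Measured by – FRET fluorescence in CFP and YFP emission channels · Control set – no-enzyme wells low, DMSO-plus-enzyme wells high control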
SENP8 confirm = SENP8 protease inhibitors, retest, confirmation, biochemical, luminescence, single concentration; Recombinant SENP8, Z-RLRGG-aminoluciferin luminescence, 60 min; shares compounds with SENP7 inh; inhibition, % at 12.5 µM; 6,200 compounds, 40% hits;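 active = mean inhibition across replicates above about 50%, limit read from the data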
SENP6 conf = SENP6 protease inhibitors, confirmation, biochemical, luminescence, single concentration; shares compounds with SENP7 inh; recombinant SENP6, Z-RLRGG-aminoluciferin luminescence; inhibition, % at 12.5 µM; 6,200 compounds, 58% hits; AID 488915, 2010
SENP7 confirm = SENP7 protease inhibitors, retest, confirmation, biochemical, luminescence, single concentration; shares compounds with SENP7 inh; recombinant SENP7, Z-RLRGG-aminoluciferin luminescence, 40 min; inhibition, % at 12.5 µM; 6,200 compounds, 69% hits; AID 488917, 2010
Casp3 SENP sel = caspase-3 protease inhibitors, confirmation, selectivity assay for SENP inhibitor project, biochemical, single concentration. shares compounds with SENP7 inh. inhibition, % at 12.5 µM. purified caspase-3, Z-DEVD-aminoluciferin luminescence, 60 min. 6,200 compounds, 60% hits;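 active = mean inhibition above about 50%, limit read from the data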
Luc interf = counter-screen for SENP inhibitors: luminescence interference; Pre-incubated SENP8/Z-RLRGG-aminoluciferin, luciferase luminescence interference; 6,200 compounds, 39% hits; AID 488919; shares compounds with SENP7 inh; inhibition, % at 12.5 µM;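 active = mean inhibition above about 50% when retested at one dose, limit read from the data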
A number is an active result; n = inactive; x = no result shown. This is a sample that favours compounds with a hit; in the whole collection about 2.5% have one here.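 The calls were made as follows, unless noted: active = mean inhibition above about 50% in the one-dose retest (limit read from the data); inactive = the rest.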

SMILES	SENP7 inh	SENP6 block	SENP8 block-1	SENP8 block-2	SENP1 inh	SENP8 confirm	SENP6 conf	SENP7 confirm	Casp3 SENP sel	Luc interf
Brc1ccc(NCc2nnc3n2CCCCC3)cc1	99	n	n	n	n	n	n	n	n	n
O=[N+]([O-])c1cc(NCCO)c(N2CCCCCC2)c2nonc12	n	56	n	n	n	n	n	n	n	n
S=c1sscc1-c1ccccc1	x	x	x	n	n	x	x	x	x	x
c1ccc2c(C(c3nnnn3-c3ccc4c(c3)OCCO4)N3CCCCC3)ccnc2c1 (centres undefined)	x	x	x	n	n	x	x	x	x	x
O=C(COc1ccc(Cl)cc1)N1CCN(C(=O)c2cccc(F)c2)CC1	n	n	n	n	n	x	x	x	x	x
Cc1ccc(S(=O)(=O)N(Cc2ccccc2)c2ccccc2C(=O)N2CCCCC2)cc1	n	n	n	n	n	x	x	x	x	x
Cc1c(/C(O)=C2/C(=O)C(=O)N(Cc3cccnc3)C2c2ccccn2)cnn1-c1ccccc1 (centres undefined)	n	n	n	n	n	x	x	x	x	x
CCNc1nc(NCC)nc(N/N=C/c2ccc(N(C)C)cc2)n1	n	n	n	n	n	x	x	x	x	x
CC(C)Oc1ccc(NC(=O)Oc2ccccc2)cc1	n	88	80	n	n	n	100	103	98	94
COc1cc(N/N=C/c2ccc(N(C)C)cc2)ncn1	97	96	93	n	n	70	81	94	78	n
Brc1cccc(C=Nc2cccc3ncccc23)c1	n	n	n	n	n	x	x	x	x	x
c1csc(-c2csc(-c3cccs3)n2)c1	55	n	n	n	n	n	60	82	n	n
COc1ccc(Cl)cc1NC(=O)CSc1nnc(C2CC2)n1N	n	n	n	n	n	x	x	x	x	x
Cc1ccccc1-c1noc(-c2ccccc2F)n1	96	84	90	n	n	78	78	94	81	61
O=C(O)c1ccc(/C=C/c2nc3ccccc3c(=O)[nH]2)cc1	99.7	97.4	94.9	n	n	96.7	97.5	101.9	97.7	55.5
CCC1CN(C(=O)N2CCC(C(=O)Nc3ccccc3OC)CC2)c2ccccc2O1 (centres undefined)	n	n	n	n	n	x	x	x	x	x
COc1cccc(-c2nnc(-c3ccco3)o2)c1	55	67	n	n	n	58	56	87	80	65
O=C(Nc1cccc(Br)c1)c1cc2ccccc2o1	n	94	89	n	n	94	94	101	82	88
Cc1nc2cc(NS(=O)(=O)c3ccccc3F)ccc2s1	n	n	n	n	n	x	x	x	x	x
COCOc1ccc(-c2cc(=O)c3c(OCOC)cc(OCOC)cc3o2)cc1	n	n	n	n	n	x	x	x	x	x
COc1cccc(-c2nnc(N)o2)c1	n	n	n	n	n	x	x	x	x	x
Cn1cc(C(=O)Nc2ccc(F)c(Cl)c2)cn1	n	n	n	n	n	x	x	x	x	x
Cc1cccc(Nc2nc(-c3cccs3)cs2)n1	81	90	89	n	n	n	96	102	76	87
N#C/C(=N\Nc1ccc(Cl)c(Cl)c1)C(=O)C1CC1	76.7	96.3	93.3	n	n	91.5	98.4	100.3	86.8	n
CCOC(=O)N=S(N)(=O)c1ccccc1 (centres undefined)	n	n	n	n	n	x	x	x	x	x
SMILES	SENP7 inh	SENP6 block	SENP8 block-1	SENP8 block-2	SENP1 inh	SENP8 confirm	SENP6 conf	SENP7 confirm	Casp3 SENP sel	Luc interf
CCCN(CC(=O)Nc1ccccc1C)C(=O)c1ccc(OCc2c(C)noc2C)cc1	n	n	n	n	n	x	x	x	x	x
COc1cccc(/C=C2\Oc3ccc(O)cc3C2=O)c1O	64	71	56	n	n	72	69	90	72	n
COc1cc(/C=N/Nc2nc3ccccc3s2)cc([N+](=O)[O-])c1O	n	n	58	42	n	n	n	n	n	n
CCOC(=O)c1c(NC(=O)C(C)Sc2nnc(C)c(=O)[nH]2)sc2c1CCCC2 (centres undefined)	n	n	n	n	n	x	x	x	x	x
O=C(CNc1cccc2ccccc12)N/N=C/c1ccc(C(=O)O)cc1	n	71	58	n	n	n	n	n	n	n
CCc1ccc2oc(-c3ccc(OC)cc3)cc(=Nc3cccc(C(=O)O)c3)c2c1	97	n	86	n	n	83	85	95	79	63
O=C(O)c1ccc(/C=N/Nc2nc3ccccc3[nH]2)cc1	57.9	n	n	n	n	n	n	n	n	n
O=C(Nc1ccc(Cl)cn1)c1ccc(Oc2ccccc2)cc1	91	91	90	n	n	n	52	58	n	n
CSc1ncccc1C(=O)Nc1nc2ccc(S(C)(=O)=O)cc2s1	n	n	n	n	n	x	x	x	x	x
CC(C)=CCC1=C(OCC(=O)O)C(=O)c2ccccc2C1=O	n	n	76.1	71.6	n	79.5	87.1	64.9	n	n
CCCCNC(=O)C1(C)CCN1C(=O)c1cc2ccccc2s1 (centres undefined)	x	x	x	n	n	x	x	x	x	x
Cc1[nH]n(C2=NCCS2)c(=O)c1N=Nc1cccc(C(F)(F)F)c1	n	74	n	n	n	n	n	n	n	n
COc1cc2sc3ccc(-c4ccc(N(C)C)nc4)cc3c(=O)c2cc1OC	56.3	79.5	74.4	x	x	n	n	n	n	n
CC(Oc1cccc([N+](=O)[O-])c1)C(=O)NCCC1=CCCCC1 (centres undefined)	n	n	n	n	n	x	x	x	x	x
Cc1ccc(Cn2ccnc2C(=O)Nc2ccccc2)cc1	73	79	51	n	n	n	n	n	n	n
COC(=O)c1ccccc1Nc1ccccc1	n	n	n	n	n	x	x	x	x	x
CSc1nnc(C)c(/C=C/Nc2ccc(F)cc2F)n1	n	n	n	n	n	x	x	x	x	x
O=C(Nc1nnc(CCc2ccccc2)s1)c1ccccc1F	n	50.9	n	n	n	n	n	57.8	n	n
